In ChEMBL document CHEMBL1158452, “Na+ currents in cardioprotection: better to be late” (J Med Chem, 2009) one finds inhibition and Activity data, which are given here for 23 compounds.

The term inhibition denotes the share of the control response that was lost under treatment.

Test [1] has as its target T1, Sodium channel protein type 5 subunit alpha (Homo sapiens, UniProt Q14524). Put plainly: Inhibition of human Nav1.5 channel expressed in HEK293 cells assessed as blockade of veratridine-induced late inward sodium current elicited at -30 mV from holding potential -110 mV at 10 uM by patch clamp method. The test is classed as cell-based. Summed up:
(§1)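 HEK293 cells expressing hNaV1.5, room temperature (19-22 °C). Pipette (mmol): NaCl 10, CsCl 110, CaCl2 1, HEPES 10, EGTA 10, Mg-ATP 5, glucose 10, pH 7.3; bath: NaCl 30, CsCl 100, MgCl2 2, CaCl2 2, HEPES 10, glucose 5, pH 7.4. Veratridine 40 μM; 350 ms pulses to -30 mV at 0.2 Hz; late INa = mean current over last 10 ms; DMSO final 0.1%.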

Test [2] addresses T1, Sodium channel protein type 5 subunit alpha. Briefly: Inhibition of human Nav1.5 channel expressed in HEK293 cells assessed as blockade of veratridine-induced late inward sodium current elicited at -30 mV from holding potential -90 mV at 10 uM by patch clamp method. Type of test: cell-based. Summed up: as §1
On the technique in general: Patch clamp records ionic current or voltage across a cell membrane.

Test [3] has as its system Heart. Briefly: Cardioprotective activity in Langendorff-perfused guinea pig heart assessed as inhibition of global ischemia-induced diastolic contracture at 1 uM. To be noted: Cavia porcellus. Type of test: functional. A digest of the protocol: (§2)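 Female Hartley guinea pig hearts, Langendorff-perfused at constant 800 mm H2O with modified Krebs (pH 7.4, 95% O2/5% CO2), 37 °C, LV latex balloon. After 45-60 min equilibration, compound or vehicle perfused 15 min, then 50 min global normothermic ischemia and 60 min reperfusion; one concentration per heart. LVDP, end-diastolic pressure, heart rate, dP/dt, coronary flow recorded.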

The subject of a further test is Cardiac atrium. To be noted: Rattus norvegicus, Wistar, 1 uM.
For test [4], the species on record is Sus scrofa. Put plainly: Cardioprotective activity against myocardial ischemia-reperfusion in Landrace pig heart assessed as prevention of post reperfusion injury after 48 hrs. The test is classed as functional, tissue-based. Summed up: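 Anaesthetised male Landrace pigs (18-25 kg); LCX occluded 60 min, reperfused 48 h. Compound i.v. bolus 10 min pre-ischemia plus infusion through occlusion and first 30 min reperfusion. Evans blue delineates area at risk, TTC (0.1%) stains viable tissue; 10 mm LV slices imaged; necrosis expressed as % of area at risk. Means ± SEM; ANOVA with Dunnett's test.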

The subject of a further test is Plasma. Briefly: Cardioprotective activity in […] Landrace pig assessed decrease in troponin 1 plasma level administered iv 60 mins before ischemia measured after 6 hrs of reperfusion. To be noted: Sus scrofa. The test is classed as functional, organism-based.
In test [5] the test system is Heart. Briefly: Cardiovascular activity in Langendorff-perfused guinea pig heart assessed as change in left ventricular developed pressure at 1 uM. The test is classed as functional, Cavia porcellus. Summed up: as §2
Test [6] concerns Sus scrofa. Put plainly: Cardioprotective activity in […] Landrace pig heart assessed as change collateral circulation administered iv 60 mins before ischemia followed by 48 hrs of reperfusion. Type of test: functional, organism-based.
Test [7] concerns Heart. Briefly: Cardiovascular activity in Langendorff-perfused guinea pig heart assessed as change in heart rate at 1 uM. The test is classed as functional, Cavia porcellus. Summed up:
as §2

The nature of test [8]: Cardioprotective activity in […] Landrace pig heart assessed decrease in myocardial infarct size […]. The test is classed as functional, Sus scrofa. Further details: scale not given: the % may be the effect or the level left.
For test [9], the species on record is Sus scrofa. Briefly: Cardioprotective activity in […] Landrace pig assessed enhancement of Na+ current. Type of test: functional, organism-based.
Test [10] relates to Sus scrofa. Briefly: Cardioprotective activity in […] Landrace pig heart assessed as change in blood flow administered iv 60 mins before ischemia followed by 48 hrs of reperfusion. Type of test: functional, organism-based.
For test [11], the system named is Heart. Briefly: Cardiovascular activity in Langendorff-perfused guinea pig heart assessed as change in coronary vascular resistance at 1 uM. Type of test: functional, Cavia porcellus. Summed up:
as §2

Test [12] is described as follows: Cardioprotective activity in […] Landrace pig heart assessed decrease in myocardial infarct volume […] followed by 30 mins of reperfusion. Type of test: functional, Sus scrofa. Details: scale not given: the % may be the effect or the level left.

The source made the active and inactive calls. No cut-off for these calls is given here.

T1 sequence (Q14524 whole entry): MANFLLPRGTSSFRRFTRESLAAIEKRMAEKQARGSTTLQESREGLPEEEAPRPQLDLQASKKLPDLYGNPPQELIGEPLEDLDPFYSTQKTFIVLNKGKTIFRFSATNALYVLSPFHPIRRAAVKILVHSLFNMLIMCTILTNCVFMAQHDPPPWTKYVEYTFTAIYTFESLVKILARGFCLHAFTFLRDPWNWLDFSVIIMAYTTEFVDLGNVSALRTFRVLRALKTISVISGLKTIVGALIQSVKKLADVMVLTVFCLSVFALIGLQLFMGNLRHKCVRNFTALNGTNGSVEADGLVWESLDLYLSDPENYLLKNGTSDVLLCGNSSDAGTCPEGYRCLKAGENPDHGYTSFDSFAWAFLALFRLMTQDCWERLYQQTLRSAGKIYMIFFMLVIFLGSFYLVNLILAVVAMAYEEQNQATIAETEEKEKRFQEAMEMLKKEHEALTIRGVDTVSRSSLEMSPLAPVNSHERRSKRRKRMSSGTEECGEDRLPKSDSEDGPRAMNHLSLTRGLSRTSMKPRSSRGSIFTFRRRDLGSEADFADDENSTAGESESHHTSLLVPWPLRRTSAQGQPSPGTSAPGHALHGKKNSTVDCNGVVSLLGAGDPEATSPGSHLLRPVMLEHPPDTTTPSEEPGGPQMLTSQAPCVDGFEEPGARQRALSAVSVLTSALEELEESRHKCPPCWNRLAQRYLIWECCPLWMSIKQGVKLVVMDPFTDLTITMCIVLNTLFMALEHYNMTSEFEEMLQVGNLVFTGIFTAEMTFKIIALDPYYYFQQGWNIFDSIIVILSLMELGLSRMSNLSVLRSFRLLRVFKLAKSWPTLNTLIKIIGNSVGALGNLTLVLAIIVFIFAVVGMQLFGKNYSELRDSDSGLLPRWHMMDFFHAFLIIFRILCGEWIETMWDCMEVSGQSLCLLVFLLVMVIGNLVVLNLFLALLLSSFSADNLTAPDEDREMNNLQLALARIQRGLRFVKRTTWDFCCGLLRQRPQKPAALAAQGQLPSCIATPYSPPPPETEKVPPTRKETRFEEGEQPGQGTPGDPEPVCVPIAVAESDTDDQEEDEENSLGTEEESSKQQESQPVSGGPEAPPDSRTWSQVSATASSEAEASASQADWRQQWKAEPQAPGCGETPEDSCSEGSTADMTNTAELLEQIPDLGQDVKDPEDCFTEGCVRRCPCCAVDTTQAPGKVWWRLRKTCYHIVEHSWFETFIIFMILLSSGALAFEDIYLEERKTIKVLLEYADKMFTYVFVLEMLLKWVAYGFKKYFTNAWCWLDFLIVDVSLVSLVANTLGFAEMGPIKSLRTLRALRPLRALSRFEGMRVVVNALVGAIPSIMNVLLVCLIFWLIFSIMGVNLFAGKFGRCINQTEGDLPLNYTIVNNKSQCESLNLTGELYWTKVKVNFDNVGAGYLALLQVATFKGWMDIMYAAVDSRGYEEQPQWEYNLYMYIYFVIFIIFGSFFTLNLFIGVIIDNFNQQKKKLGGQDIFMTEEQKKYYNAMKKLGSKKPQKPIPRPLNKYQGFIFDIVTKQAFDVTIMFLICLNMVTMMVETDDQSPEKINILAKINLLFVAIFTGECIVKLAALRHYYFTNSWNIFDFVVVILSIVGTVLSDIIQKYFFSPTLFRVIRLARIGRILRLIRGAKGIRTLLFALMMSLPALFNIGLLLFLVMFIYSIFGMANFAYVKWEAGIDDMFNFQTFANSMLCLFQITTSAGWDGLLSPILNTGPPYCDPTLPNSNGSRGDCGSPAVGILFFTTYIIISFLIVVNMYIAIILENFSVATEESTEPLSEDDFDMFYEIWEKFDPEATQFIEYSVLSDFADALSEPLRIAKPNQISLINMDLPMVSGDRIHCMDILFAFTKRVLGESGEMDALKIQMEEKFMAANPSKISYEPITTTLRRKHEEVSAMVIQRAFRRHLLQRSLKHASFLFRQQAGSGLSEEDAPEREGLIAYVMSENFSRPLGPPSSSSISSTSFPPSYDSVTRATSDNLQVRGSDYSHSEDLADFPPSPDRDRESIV

With `CCOc1ccccc1SC[C@@H](C)CN[C@@H]1COc2ccccc2SC1`, the inhibition at 10 µM turned out to be 41% in test [1] and 54% in test [2].
For `CC(C)c1cccc(SC[C@@H](C)CN[C@@H]2COc3ccccc3SC2)c1O` the same measures were 38% and 46%.
With `C[C@@H](CN[C@@H]1COc2ccccc2SC1)CSc1cccc2ncoc12`, in the test on Heart [3], the inhibition at 1 µM turned out to be 84%. Moreover, the inhibition at 10 µM was found to be 16% in test [1] and 26% in [2].
With `C[C@@H](CN[C@@H]1COc2ccccc2SC1)CSc1cccc2ccoc12`, the inhibition at 1 µM in the test with Heart [3] came to 68%. The inhibition at 10 µM in [1] stood at 73%; in test [2], 82%.
The matching figures for `Cc1cccc(SC[C@@H](C)CN[C@@H]2COc3ccccc3SC2)c1CO`: 31%, 45% and 58%.
With `C[C@@H](CN[C@@H]1COc2ccccc2SC1)CSc1cccc2cn[nH]c12`, the inhibition at 1 µM in the test on Heart [3] came out at 73%. For the same compound, the inhibition at 10 µM in test [1] was 34%; in [2], 44%.
As to `NC1=N[C@H](O)[C@H]2[C@H]3O[C@]4(O)O[C@@H]([C@@H](O)[C@@]2(N1)[C@@H]4O)[C@]3(O)CO`, in the test with Cardiac atrium, the inhibition turned out to be 64%.
Take `C[C@@H](CN[C@@H]1COc2ccccc2SC1)CSc1cccc2c1OCC2`: the inhibition at 1 µM in the test with Heart [3] came to 72%. In addition, the inhibition at 10 µM was 47% in test [1] and 56% in test [2].
The matching figures for `COc1cccc(SC[C@@H](C)CN[C@@H]2COc3ccccc3SC2)c1O`: 46%, 35% and 46%.
For `CCc1cccc(SC[C@@H](C)CN[C@@H]2COc3ccccc3SC2)c1O` the same measures were 13%, 56% and 56%.
For the compound `COc1ccccc1SC[C@@H](C)CN[C@@H]1COc2ccccc2SC1`, the inhibition at 1 µM in the test with Heart [3] stood at 65%.
For `C[C@@H](CN[C@@H]1COc2ccccc2SC1)CSc1cccc(F)c1O`, the inhibition at 1 µM in the test on Heart [3] amounted to 54%. The inhibition at 10 µM was determined as 38% in [1] and 40% in [2].
For `Cc1cccc(SC[C@@H](C)CN[C@@H]2COc3ccccc3SC2)c1O`, the inhibition at 1 µM in the test on Heart [3] amounted to 70%. For the same compound, the outcome in the test listed under Sus scrofa [4] and with Plasma was Active. For the same compound, the Activity in the test with Heart [5] was -5.9 mmHg; with Heart [7], 0.1 bpm; in test [8] it was 3.5%; in the test on Heart [11], -1.6 dyn.s.cm'-5.10'4. Also, the outcome with Sus scrofa [6], in the test listed under Sus scrofa [9] and with Sus scrofa [10] was inactive. The inhibition at 10 µM in test [1] came to 73%; in test [2], 87%.
Consider `C[C@@H](CN[C@@H]1COc2ccccc2SC1)CSc1cccc(N)c1O`, for which the inhibition at 10 µM turned out to be 11% in test [1] and 19% in [2].
Turning to `C[C@@H](CN[C@@H]1COc2ccccc2SC1)CSc1cccc2c1OCO2`, the inhibition at 1 µM with Heart [3] is 22%. Moreover, the inhibition at 10 µM in test [1] amounted to 32%; in test [2], 54%.
The matching figures for `C[C@@H](CN[C@@H]1COc2ccccc2SC1)CSc1cccc(C(N)=O)c1O`: 43%, 59% and 65%.
For the compound `COc1c(C)cccc1SC[C@@H](C)CN[C@@H]1COc2ccccc2SC1`, the inhibition at 10 µM worked out at 28% in test [1] and 32% in [2].
For `Cc1cccc(SC[C@@H](C)CN[C@@H]2COc3ccccc3SC2)c1N`, the inhibition at 1 µM with Heart [3] is 35%. The inhibition at 10 µM in test [1] and in test [2] was 26% throughout.
As to `C[C@@H](CN[C@@H]1COc2ccccc2SC1)CSc1cccc2cc[nH]c12`, the inhibition at 10 µM in test [1] and in test [2] was 8% throughout.
As to `CC(C)c1ccc(C(=O)N=C(N)N)cc1S(C)(=O)=O` [CARIPORIDE], in the test on Heart [3], the inhibition at 1 µM was 6%. The result in the test filed under Sus scrofa [4] and in the test on Plasma was Active. In test [12], this compound had an Activity of 6.8%.
`COc1cccc(SC[C@@H](C)CN[C@@H]2COc3ccccc3SC2)c1N`: the inhibition at 1 µM in the test with Heart [3] was 21%. Also, the inhibition at 10 µM in test [1] is 13%; in [2], 18%.
The matching figures for `C[C@@H](CN[C@@H]1COc2ccccc2SC1)CSc1cccc(F)c1N`: 33%, 11% and 19%.
As for `Cc1ccccc1SC[C@@H](C)CN[C@@H]1COc2ccccc2SC1`, the inhibition at 10 µM in test [1] came out at 11%; in test [2], 14%.
